Consider two compounds from ChEMBL document CHEMBL1268856, “The tomato saponin, esculeoside A” (J Nat Prod, 2010).

Data set [1] relates to Mus musculus. Put plainly: Antihyperlipidemic in apoE deficient mouse assessed as reduction in LDL cholesterol level at 100 mg/kg qd after 90 hrs. Format: functional. Further details: scale not given: the % may be the effect or the level left. The settings on record: in the assay text read “after 90 days” for “after 90 hrs”. Put shortly:
(§1)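 ApoE-deficient mice were fed diets with or without compound (100 mg/kg/day) for 90 days, n = 10 per group. Plasma total cholesterol, LDL cholesterol and triglyceride were then measured. Data are means ± SD.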

Data set [2] has as its system Mus musculus. Briefly: Antiatherogenesis in apoE deficient mouse assessed as reduction in aortic lesions at 100 mg/kg qd. Further details: scale not given: the % may be the effect or the level left. Format: functional, Aorta. Put shortly: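 ApoE-deficient mice given diet with or without compound at 100 mg/kg/day for 90 days, n = 10 per group. Aortic sinus cross sections stained with oil red O and viewed at ×200. Cross-sectional lesion area was quantified and compared with untreated controls.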

The subject of data set [3] is Mus musculus. Put plainly: Antihyperlipidemic in apoE deficient mouse assessed as reduction in total cholesterol level at 100 mg/kg qd after 90 hrs. Format: functional. Further details: scale not given: the % may be the effect or the level left. The settings on record: in the assay text read “after 90 days” for “after 90 hrs”. Put shortly:
as §1

Data set [4] deals with Mus musculus. Put plainly: Antihyperlipidemic in apoE deficient mouse assessed as reduction in triglyceride level at 100 mg/kg qd after 90 hrs. It is filed as functional. Details: scale not given: the % may be the effect or the level left. As to conditions: in the assay text read “after 90 days” for “after 90 hrs”. In outline: as §1
Data set [5] relates to MDM. Put plainly: Antihyperlipidemic activity in human MDM cell assessed as inhibition of acetule-LDL-induced cholesterol ester accumulation after 24 hrs. It is filed as functional, cell-based. Put shortly:
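Human monocyte-derived macrophages were incubated 24 h with 50 µg/mL acetyl-LDL plus 0.1 mM [3H]oleate conjugated to BSA, with or without compound. [3H]cholesteryl ester was separated by TLC and counted by radioscanner. Three independent experiments; means ± SD.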

Data set [6] can be described thus: Cytotoxicity against human MDM cells at 100 uM. Format: cell-based.
The subject of data set [7] is MDM. Briefly: Antihyperlipidemic activity in human MDM cell assessed as inhibition of acetule-LDL-induced cholesterol ester accumulation after 5 hrs. It is filed as functional, cell-based.
The target of data set [8] is T1, Sterol O-acyltransferase 2 (Homo sapiens) (UniProt O75908).
T1 sequence (whole entry): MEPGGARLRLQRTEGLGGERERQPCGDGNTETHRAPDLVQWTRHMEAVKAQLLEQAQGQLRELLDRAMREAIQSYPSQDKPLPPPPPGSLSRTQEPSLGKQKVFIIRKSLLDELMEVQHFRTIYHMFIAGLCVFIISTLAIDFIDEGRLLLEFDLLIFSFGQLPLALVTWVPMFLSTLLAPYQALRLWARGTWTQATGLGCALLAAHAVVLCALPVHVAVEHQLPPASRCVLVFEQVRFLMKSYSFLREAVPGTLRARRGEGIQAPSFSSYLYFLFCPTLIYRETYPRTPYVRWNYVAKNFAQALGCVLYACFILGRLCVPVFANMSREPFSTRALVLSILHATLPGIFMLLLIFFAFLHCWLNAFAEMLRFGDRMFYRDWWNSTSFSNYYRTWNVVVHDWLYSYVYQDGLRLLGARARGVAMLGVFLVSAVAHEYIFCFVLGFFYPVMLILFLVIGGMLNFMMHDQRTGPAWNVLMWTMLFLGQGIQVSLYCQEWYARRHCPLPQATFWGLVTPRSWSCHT
Briefly: Inhibition of human ACAT2 expressed in CHO cells assessed as inhibition of [3H]oleate-induced cholesterol ester accumulation. Format: cell-based. In outline:
(§2)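 CHO cells overexpressing human ACAT-1 or ACAT-2 were incubated 24 h in medium with 10% fetal calf serum, 0.1 mM [3H]oleate-BSA and the indicated compound concentrations. [3H]cholesteryl ester was separated by TLC and radioactivity measured. Repeated three times.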

The target of data set [9] is T2, Sterol O-acyltransferase 1 (Homo sapiens) (UniProt P35610).
T2 sequence (whole entry): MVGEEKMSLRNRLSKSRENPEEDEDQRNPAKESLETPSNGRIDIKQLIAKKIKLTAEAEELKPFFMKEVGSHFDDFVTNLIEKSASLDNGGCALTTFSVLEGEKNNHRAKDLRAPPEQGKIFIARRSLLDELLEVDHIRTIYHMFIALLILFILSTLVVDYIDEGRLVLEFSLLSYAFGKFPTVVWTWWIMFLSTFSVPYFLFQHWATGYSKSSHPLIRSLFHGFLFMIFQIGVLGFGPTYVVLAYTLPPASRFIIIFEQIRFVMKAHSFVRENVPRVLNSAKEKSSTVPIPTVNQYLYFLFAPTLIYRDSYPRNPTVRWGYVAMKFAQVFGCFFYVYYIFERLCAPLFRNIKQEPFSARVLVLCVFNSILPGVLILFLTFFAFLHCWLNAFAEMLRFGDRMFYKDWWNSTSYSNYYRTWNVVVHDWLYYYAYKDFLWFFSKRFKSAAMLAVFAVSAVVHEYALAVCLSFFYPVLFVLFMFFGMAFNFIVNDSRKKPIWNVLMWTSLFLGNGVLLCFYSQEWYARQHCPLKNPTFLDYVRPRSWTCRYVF
Briefly: Inhibition of human ACAT1 expressed in CHO cells assessed as inhibition of [3H]oleate-induced cholesterol ester accumulation. Format: cell-based. In outline:
as §2

SMILES strings stand for the structures. Activity calls are given as the source filed them. The calls are words filed in the database; no cut-off is given here.

As to `CC(=O)O[C@H]1C[C@H](CO[C@@H]2O[C@H](CO)[C@@H](O)[C@H](O)[C@H]2O)CN[C@@]12O[C@H]1C[C@H]3[C@@H]4CC[C@H]5C[C@@H](O[C@@H]6O[C@H](CO)[C@H](O[C@@H]7O[C@H](CO)[C@@H](O)[C@H](O[C@@H]8OC[C@@H](O)[C@H](O)[C@H]8O)[C@H]7O[C@H]7O[C@H](CO)[C@@H](O)[C@H](O)[C@H]7O)[C@H](O)[C@H]6O)CC[C@]5(C)[C@H]4CC[C@]3(C)[C@H]1[C@H]2C` [ESCULEOSIDE A], the Activity is given as 25% in the data set on Mus musculus [1]; 52% in the data set on Mus musculus [2]; 25% in the data set on Mus musculus [3]; 45% with Mus musculus [4]; “Non-toxic” in [6]. For the same compound, the result with MDM [5] was Active.

`C[C@@H]1[C@H]2[C@H](C[C@H]3[C@@H]4CC[C@H]5C[C@@H](O)CC[C@]5(C)[C@H]4CC[C@]23C)O[C@@]12NC[C@@H](CO)C[C@@H]2O`: the Activity result (in the data set with MDM [7]; in data set [8]; in [9]) was “Dose-dependent effect” each time. For the same compound, the result in the data set on MDM [5] was Active.
